Screening results deposited in PubChem BioAssay by The Scripps Research Institute Molecular Screening Center.
MsrA inhibitor: bovine MsrA enzyme inhibitors, primary screen, biochemical, absorbance, HTS; purified bovine MsrA, absorbance read-out; actives 0.75% (n = 360,000); AID 651718, 2012; Methionine sulfoxide reductase A (Bos taurus); inhibition, % at 15.5 µM; in the data active = inhibition above about 4.5%;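 note: 0% = vehicle wells with enzyme and 100% = reference inhibitor wells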
bovine MsrA act: bovine MsrA enzyme activators, primary screen, biochemical, absorbance, HTS | Methionine sulfoxide reductase A (Bos taurus) | purified bovine MsrA, absorbance read-out | activation, % at 10.6 µM | actives 0.3% (n = 360,000) | AID 602163, 2012; in the data active = activation above about 7.5%;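 note: 0% = vehicle and 100% = reference activator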
MC4R barr agon: MC4R agonists recruiting beta-arrestin, primary screen, cell-based, luminescence, agonist arm of biased-ligand search | Melanocortin receptor 4 (Homo sapiens), P32245 | U2OS MC4R beta-arrestin complementation; percent of melanotan II response, DMSO zero | activation, % at 8.9 µM | actives 0.98% (n = 360,000);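 active = activation above a per-plate cutoff, the mean activation of sample wells on that plate plus 3 SD, cut at about 8% in these data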
Target sequence (P32245 whole entry, looked up): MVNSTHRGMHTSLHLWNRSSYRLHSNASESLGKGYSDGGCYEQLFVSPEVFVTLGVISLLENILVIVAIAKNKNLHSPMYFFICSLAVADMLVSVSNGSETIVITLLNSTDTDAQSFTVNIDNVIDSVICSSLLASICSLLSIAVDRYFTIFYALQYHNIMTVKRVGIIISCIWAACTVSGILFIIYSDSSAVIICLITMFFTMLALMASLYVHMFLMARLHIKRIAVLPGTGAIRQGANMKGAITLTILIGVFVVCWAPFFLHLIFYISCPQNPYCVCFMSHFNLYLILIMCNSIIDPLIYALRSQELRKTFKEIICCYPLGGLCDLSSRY
MC4R antag cAMP: MC4R antagonists of cAMP signaling, primary screen, cell-based, TR-FRET, antagonist arm of biased-ligand search | actives 0.48% (n = 360,000) | MC4R-expressing cells, MTII-stimulated cAMP, LANCE TR-FRET | inhibition, % at 6.5 µM | AID 540295, 2011 | Melanocortin receptor 4 (Homo sapiens), P32245;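 active = inhibition above its plate's cutoff, the mean of tested wells on that plate plus 3 SD, cut at about 29% in these data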;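 note: 0% = Melanotan II alone and 100% = Melanotan II plus saturating MCL0020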
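Material: U2OS-MC4R stable cell line | Reagent: Melanotan II challenge after compound preincubation | Doses: One concentration, 6.5 µM nominal | Incubation: 30-min compound preincubation, 1-h Melanotan II challenge, 1-h detection, room temperature | Signal: TR-FRET cAMP assay | Replicates: One well per compound, no replicates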
cAMP nonselect: nonselective cAMP signaling inhibitors, parental cells, counter-screen for MC4R biased antagonist project, cell-based, TR-FRET, U2OS, forskolin, triplicate | actives 26% (n = 1,600) | LANCE TR-FRET | shares compounds with MC4R antag cAMP | inhibition, % at 6.5 µM;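 active = mean inhibition over triplicates above the low-control well mean plus 3 SD, set per campaign, cut at about 13% in these data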;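 note: signal is single emission at 671 nm which falls as cellular cAMP rises; 0% = forskolin-stimulated wells and 100% = buffer without forskolin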
MC4R cAMP antag: MC4R cAMP antagonists, retest, confirmation, cell-based, TR-FRET | inhibition, % at 6.5 µM | shares compounds with MC4R antag cAMP | actives 27% (n = 1,600) | MC4R-expressing cells, MTII-stimulated cAMP; in the data active = inhibition above about 29%;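 note: 0% = agonist stimulated wells alone and 100% = agonist stimulated wells plus saturating reference antagonist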
The depositor's hits bear a star. In the library only some 2.3% were active in any assay of this set; here they are far more common.

`COc1ccccc1NS(=O)(=O)c1cccc(NC(=O)c2cc3ccccc3oc2=O)c1` gave MsrA inhibitor 1, bovine MsrA act -2, MC4R barr agon 7, MC4R antag cAMP 29*, cAMP nonselect -5 and MC4R cAMP antag -11.
CCOC(=O)c1ccc(NS(=O)(=O)c2cc(-c3nnnn3C(C)C)ccc2OC)cc1 was read as MsrA inhibitor -1, bovine MsrA act 0, MC4R barr agon 2 and MC4R antag cAMP -4.
Oc1ccccc1-c1nc(NCc2cccnc2)c2ccccc2n1 was read as MsrA inhibitor 0, bovine MsrA act -3, MC4R barr agon -3 and MC4R antag cAMP -2.
Screening CSCCC(NC(=O)c1cccc(C)c1)C(=O)OCN1C(=O)c2ccccc2C1=O (stereo not drawn) returned MsrA inhibitor 0, bovine MsrA act -4, MC4R barr agon -2, MC4R antag cAMP 30*, cAMP nonselect 10 and MC4R cAMP antag 41*.
`O=S(=O)(NC1=NCCC1)c1ccc(F)cc1F` gave MsrA inhibitor 1, bovine MsrA act -1, MC4R barr agon -3, MC4R antag cAMP 29*, cAMP nonselect 5 and MC4R cAMP antag 13.
For Cc1cccc(-n2ncc3c(N4CCCC4)ncnc32)c1 the results were MsrA inhibitor 0, bovine MsrA act -3, MC4R barr agon -1 and MC4R antag cAMP 4.
`CC(=O)CSc1nc(N)c(C#N)c(-c2cccs2)c1C#N` gave MsrA inhibitor 2, bovine MsrA act -3, MC4R barr agon -1 and MC4R antag cAMP 4.
`CCOC(=O)c1cc(-c2csc(-c3ccc(C(F)(F)F)cc3)n2)on1` gave MsrA inhibitor 0, bovine MsrA act -2, MC4R barr agon 1, MC4R antag cAMP 37*, cAMP nonselect 2 and MC4R cAMP antag -8.
O=C(C1=C(O)C(=O)N(c2nccs2)C1c1ccccc1)c1cc2ccccc2o1 (stereo not drawn) was read as MsrA inhibitor 0, bovine MsrA act -10, MC4R barr agon 1, MC4R antag cAMP 49*, cAMP nonselect 19* and MC4R cAMP antag 31*.
`CCOc1ccccc1NC(=O)c1nc(S(=O)(=O)Cc2ccccc2)ncc1Cl` gave MsrA inhibitor 0, bovine MsrA act 0, MC4R barr agon -5, MC4R antag cAMP 33*, cAMP nonselect 5 and MC4R cAMP antag -24.
COC(=O)c1ccc(NC(=O)C(C)Oc2ccccc2)cc1 (stereo not drawn) was read as MsrA inhibitor 1, bovine MsrA act 2, MC4R barr agon 0 and MC4R antag cAMP -1.
Screening CCOc1cc(Cl)c(S(=O)(=O)NCc2ccccn2)cc1Cl returned MsrA inhibitor 0, bovine MsrA act 0, MC4R barr agon -1 and MC4R antag cAMP 8.
For COc1cc(CN2CCCC(N3CCN(c4ccc(F)cc4)CC3)C2)ccc1F (stereo not drawn) the results were MsrA inhibitor -1, bovine MsrA act 1, MC4R barr agon 1, MC4R antag cAMP 30*, cAMP nonselect 0 and MC4R cAMP antag 5.
For COc1cccc(C(=O)N2N=C(c3ccccn3)CC2(O)C(F)(F)F)c1 (stereo not drawn) the results were MsrA inhibitor 0, bovine MsrA act -4, MC4R barr agon -1 and MC4R antag cAMP 3.
Screening O=C(CN1C(=O)c2ccccc2S1(=O)=O)Nc1ncc([N+](=O)[O-])s1 returned MsrA inhibitor 1, bovine MsrA act -6, MC4R barr agon -4 and MC4R antag cAMP 1.
For O=C(CSc1nnc(CCCOc2ccc(Cl)cc2Cl)o1)Nc1ccc(C(=O)O)cc1 the results were MsrA inhibitor 1, bovine MsrA act -9, MC4R barr agon -3 and MC4R antag cAMP 5.
For COC(=O)C1CCN(C(=O)c2cc3c(=O)n4cccc(C)c4nc3n2Cc2ccccc2)CC1 the results were MsrA inhibitor 0, bovine MsrA act -1, MC4R barr agon 0, MC4R antag cAMP 30*, cAMP nonselect -3 and MC4R cAMP antag -2.
COc1cc(SC)ccc1C(=O)OCC(=O)NCC(C)C was read as MsrA inhibitor 0, bovine MsrA act -2, MC4R barr agon 0 and MC4R antag cAMP 17.
`COc1cc([N+](=O)[O-])ccc1NC(=S)NC(=O)CC(C)(C)C` gave MsrA inhibitor 0, bovine MsrA act -2, MC4R barr agon -3, MC4R antag cAMP 30*, cAMP nonselect 6 and MC4R cAMP antag 32*.
`CCOc1ccc2nc(SCC(=O)N3CCCc4ccccc43)sc2c1` gave MsrA inhibitor 0, bovine MsrA act -2, MC4R barr agon -2 and MC4R antag cAMP -5.
`O=C(Nc1cccc([N+](=O)[O-])c1)c1ccccc1` gave MsrA inhibitor 1, bovine MsrA act -3, MC4R barr agon 3 and MC4R antag cAMP 2.
For CCOC(=O)c1c(C)oc2ccc(NS(=O)(=O)c3ccc4c5c(cccc35)C(=O)N4)cc12 the results were MsrA inhibitor 0, bovine MsrA act -4, MC4R barr agon 0 and MC4R antag cAMP -26.
For CC(C)[C@H](CN1CCC[C@H]1CN1C(N)=NC[C@@H]1Cc1ccccc1)N1C[C@@H](Cc2ccccc2)N(CCc2ccc(Cl)c(Cl)c2)C1=N the results were bovine MsrA act -7, MC4R barr agon 1, MC4R antag cAMP 31*, cAMP nonselect -6 and MC4R cAMP antag 43*.
For COC(=O)c1ccc(N2CCN(C)CC2)c(NC(=O)c2sc3ccccc3c2Cl)c1 the results were MsrA inhibitor -1, bovine MsrA act -1, MC4R barr agon 1, MC4R antag cAMP 31*, cAMP nonselect -2 and MC4R cAMP antag -2.
`COc1ccc(OCCCN2CCc3ccccc3C2)cc1` gave MsrA inhibitor 0, bovine MsrA act -11, MC4R barr agon 1 and MC4R antag cAMP -1.
CC(NC(=O)CN(c1cccc(C(F)(F)F)c1)S(=O)(=O)c1ccc(Cl)c([N+](=O)[O-])c1)c1ccccc1 (stereo not drawn) was read as MsrA inhibitor -1, bovine MsrA act 4, MC4R barr agon 6, MC4R antag cAMP 31*, cAMP nonselect 14* and MC4R cAMP antag 42*.
For CN1CCN(C(=O)c2cnn3c(C(F)(F)F)cc(-c4ccc5c(c4)OCO5)nc23)CC1 the results were MsrA inhibitor 4, bovine MsrA act -3, MC4R barr agon 0 and MC4R antag cAMP 4.
Screening COc1cccc(CNC(=O)CCCn2nc(C)c3c(C)n(-c4ccccc4)nc3c2=O)c1 returned MsrA inhibitor 0, bovine MsrA act -3, MC4R barr agon -1 and MC4R antag cAMP 0.
